Type in all cases: cell-based, human
In test [1] the test system is M21 cells. In words: flow cytometry uptake, M21 cells. Summed up: (§1)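 Cells (2×10^6) were incubated with fluorescently labelled cyclic RGD test peptide (30 μM) for 0, 10 or 30 min. They were washed with buffer and analysed by flow cytometry. The negative control received no peptide.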
A general note: Flow cytometry measures light scatter and fluorescence of single cells or particles in a stream.

In test [2] the test system is M21 cells. In words: live cell imaging. Summed up:
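Cells were grown overnight on glass-slip chambers and counterstained with LysoTracker Red DND-99. They were then incubated 10 min with fluorescent test peptide: 5 μM for the non-PEGylated peptide, 10 μM for the 5 kDa PEGylated peptide. Washing was careful but thorough. Confocal live-cell microscopy followed, with z-stacking and gain set in the peptide channel.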

The subject of test [3] is M21L cells. The test can be described thus: flow cytometry uptake, M21L cells. Summed up: as §1
Where [4] appears, read: peptide 30 μM, 0, 10, 30 min, 37 °C, medium without FCS.

Turning to “c(RGDw(pyren‐1‐yl)K(PEG5000)) [peptide 2]”, the “mode of uptake (conclusion from flow cytometry and live cell imaging)” value in test [1] (M21 versus M21L cells, flow cytometry 30 μM plus imaging) was “integrin‐mediated endocytosis”. For the same substance, in test [1] (peptide 30 μM, 0 min), the “0 min sample versus negative control (no peptide), M21” value is “largely overlaps with the 0 min samples”. The “uptake selectivity M21 versus M21L, flow cytometry” value in test [1] (peptide 30 μM, 0, 10, 30 min) is “uptake of peptide 2 only by M21 cells”. Moreover, the “flow cytometry fluorescence, M21” value in test [1] (setting [4]) is listed as “significant fluorescence”. The “colocalization with lysosomes, M21” value in test [2] (LysoTracker Red DND-99, 10 min, 37 °C, peptide 1 5 μM, peptide 2 10 μM) was “colocalizes largely with lysosomes”. The “localization by z-stacking, M21” value in test [2] (Z-stack, peptide 10 μM, 10 min) is “presence of peptide inside the cells”. Moreover, the “0 min sample versus negative control (no peptide), M21L” value in test [3] (peptide 30 μM, 0 min) is given as “largely overlaps with the 0 min samples”. Besides, the “flow cytometry fluorescence, M21L” value in test [3] (setting [4]) is reported as “not for αv deficient M21L cells”. In addition, in test [3] (αv-deficient M21L cells), the “uptake in M21L cells (flow cytometry and live cell imaging)” value was “no uptake in αv‐deficient M21L cells”.

Source of the values: article PMC7064889 (Chembiochem, 2019).
